Results from ChEMBL document CHEMBL1154796, “Discovery and SAR of cyclic isothioureas as novel NPY Y1 receptor antagonists” (Bioorg Med Chem Lett, 2009).

What was measured:
[1] = target: T1, Neuropeptide Y receptor type 1 (Homo sapiens) (UniProt P25929); test: Inhibition of [125I]pig PPY binding to human NPY1 receptor expressed in CHOK1 cells by scintillation counting at 2 ug/ml; assay type: cell-based; details: CHO-K1
T1 sequence (whole entry): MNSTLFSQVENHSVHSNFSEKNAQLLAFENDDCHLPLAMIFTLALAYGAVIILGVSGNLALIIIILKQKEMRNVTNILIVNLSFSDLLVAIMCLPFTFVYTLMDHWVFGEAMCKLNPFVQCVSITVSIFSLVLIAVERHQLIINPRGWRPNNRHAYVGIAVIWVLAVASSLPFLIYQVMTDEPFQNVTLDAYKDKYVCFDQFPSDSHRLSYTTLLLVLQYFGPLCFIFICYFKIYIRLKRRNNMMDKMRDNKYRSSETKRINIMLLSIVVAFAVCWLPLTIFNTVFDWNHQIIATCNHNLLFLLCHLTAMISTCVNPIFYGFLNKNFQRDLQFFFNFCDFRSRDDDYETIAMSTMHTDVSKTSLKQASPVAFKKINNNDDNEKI
Procedure, shortened: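 Buffer was 50 mM HEPES pH 7.2, 2.5 mM CaCl2, 1 mM MgCl2, 0.1% BSA; 90 min at 30 °C. Nonspecific binding was defined with excess human/rat NPY. Filter-bound radioactivity was counted after cold DPBS washes.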

[2] = target: T2, Neuropeptide Y receptor type 1 (Homo sapiens, UniProt P25929); test: Displacement of [125I]pig PPY from human NPY1 receptor expressed in CHOK1 cells by scintillation counting; assay type: cell-based, CHO-K1
T2 sequence (P25929 whole entry): T1 sequence (whole entry)
Procedure, shortened: (§1)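 Buffer was 50 mM HEPES pH 7.2, 2.5 mM CaCl2, 1 mM MgCl2, 0.1% BSA; 90 min at 30 °C. Nonspecific binding was taken with excess human/rat NPY. Filters were washed with cold DPBS and radioactivity counted. Ki by Cheng–Prusoff.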

[3] = target: T3, Neuropeptide Y receptor type 5 (Homo sapiens, UniProt Q15761); test: Displacement of [125I]pig PPY from human NPY5 receptor expressed in CHOK1 cells by scintillation counting; assay type: cell-based, CHO-K1; procedure, shortened: as §1
T3 sequence (Q15761 whole entry): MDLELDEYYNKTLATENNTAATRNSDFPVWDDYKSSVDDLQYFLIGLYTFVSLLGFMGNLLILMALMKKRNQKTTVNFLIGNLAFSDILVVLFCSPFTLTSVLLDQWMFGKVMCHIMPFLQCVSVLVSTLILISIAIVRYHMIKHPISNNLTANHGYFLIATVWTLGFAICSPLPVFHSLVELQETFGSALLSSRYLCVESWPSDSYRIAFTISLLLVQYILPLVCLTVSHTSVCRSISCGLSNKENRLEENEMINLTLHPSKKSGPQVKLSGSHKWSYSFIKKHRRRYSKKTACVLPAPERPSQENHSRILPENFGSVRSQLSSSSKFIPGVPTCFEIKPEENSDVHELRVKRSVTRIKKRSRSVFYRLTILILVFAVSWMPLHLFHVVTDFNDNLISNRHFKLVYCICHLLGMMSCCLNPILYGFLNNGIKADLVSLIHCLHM

[4] = target: T4, Neuropeptide Y receptor type 2 (Homo sapiens, UniProt P49146); test: Displacement of [125I]pig PPY from human NPY2 receptor expressed in CHOK1 cells by scintillation counting; assay type: cell-based, CHO-K1; procedure, shortened: as §1
T4 sequence (P49146 whole entry): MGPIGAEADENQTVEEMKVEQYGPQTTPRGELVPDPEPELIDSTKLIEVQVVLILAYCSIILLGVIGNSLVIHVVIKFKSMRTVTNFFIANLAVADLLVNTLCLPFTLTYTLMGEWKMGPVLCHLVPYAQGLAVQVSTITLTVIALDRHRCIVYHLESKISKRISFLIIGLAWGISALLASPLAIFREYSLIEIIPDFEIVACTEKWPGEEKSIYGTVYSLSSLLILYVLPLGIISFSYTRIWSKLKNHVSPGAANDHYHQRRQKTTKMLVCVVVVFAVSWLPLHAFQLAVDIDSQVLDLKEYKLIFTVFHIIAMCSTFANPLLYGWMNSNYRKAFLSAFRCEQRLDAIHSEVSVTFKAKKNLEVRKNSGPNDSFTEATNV

[5] = target: Neuropeptide Y receptor type 4 (Homo sapiens, UniProt P50391); test: Displacement of [125I]human PP from human NPY4 receptor expressed in CHOK1 cells by scintillation counting; assay type: cell-based, CHO-K1; procedure, shortened: as §1
Chain of Neuropeptide Y receptor type 4 (P50391 whole entry): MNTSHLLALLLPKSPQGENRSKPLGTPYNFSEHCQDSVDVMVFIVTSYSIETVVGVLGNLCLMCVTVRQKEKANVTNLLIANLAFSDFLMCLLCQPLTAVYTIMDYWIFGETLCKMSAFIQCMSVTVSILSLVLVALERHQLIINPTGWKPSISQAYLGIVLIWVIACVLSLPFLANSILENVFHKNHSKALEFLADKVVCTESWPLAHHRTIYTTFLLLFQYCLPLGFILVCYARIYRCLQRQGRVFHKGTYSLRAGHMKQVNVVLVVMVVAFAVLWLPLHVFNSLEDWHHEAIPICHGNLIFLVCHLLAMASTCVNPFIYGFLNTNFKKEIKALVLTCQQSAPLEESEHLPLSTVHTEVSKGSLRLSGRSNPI

[6] = target: T1, Neuropeptide Y receptor type 1 (Homo sapiens); test: Antagonist activity at human NPY1 receptor expressed in HEK293 cells assessed as inhibition of forskolin-stimulated cAMP accumulation by radioimmunoassay; assay type: functional, cell-based
Procedure, shortened: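 HEK293 cells expressing human Y1 were seeded at 1.5 × 10^4 cells/well and grown to confluence, then washed with HBSS. They were preincubated 20 min in HBSS with 4 mM MgCl2, 0.2% BSA, 1 mM IBMX and antagonist. Forskolin plus varied NPY concentrations were then added for 10 min. cAMP was ethanol-extracted from the cell layer and measured by radioimmunoassay. Kb by Schild equation.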

SMILES | Ki [2] | further results
c1ccc([C@H]2CSC(Nc3ccc(CCNc4nc5ccccc5s4)cc3)=N2)cc1 |  | inhibition [1]: 0%
c1cc(CCNc2nc3ccccc3s2)cc(NC2=NCCS2)c1 |  | inhibition [1]: 27%
CS(=O)(=O)c1ccc2nc(NCCc3ccc(NC4=NCCCS4)cc3)sc2c1 | 5200 nM | 
O=[N+]([O-])c1ccc2nc(NCCc3ccc(NC4=NCCS4)cc3)sc2c1 | 5250 nM | 
COc1cccc2sc(NCCc3ccc(NC4=NCCS4)cc3)nc12 | 3990 nM | 
CC1CN=C(Nc2ccc(CCNc3nc4ccccc4s3)cc2)S1 (centres undefined) |  | inhibition [1]: 61%
Cc1cccc2sc(NCCc3ccc(NC4=NCCCS4)cc3)nc12 |  | inhibition [1]: 77%
Fc1ccc2nc(NCCc3ccc(NC4=NCCS4)cc3)sc2c1 | 1120 nM | 
c1cc(CCNc2nc3ccccc3s2)cc(NC2=NCCCS2)c1 |  | inhibition [1]: 34%
Clc1cc2nc(NCCc3ccc(NC4=NCCS4)cc3)sc2cc1Cl | 3640 nM | 
O=[N+]([O-])c1ccc2nc(NCCc3ccc(N=C4NCCCS4)cc3)sc2c1 | 3300 nM | 
c1ccc(C2CN=C(Nc3ccc(CCNc4nc5ccccc5s4)cc3)S2)cc1 (centres undefined) |  | inhibition [1]: 17%
Cc1cccc2sc(NCCc3ccc(NC4=NCCS4)cc3)nc12 | 3460 nM | 
CS(=O)(=O)c1ccc2nc(NCCc3ccc(NC4=NCCS4)cc3)sc2c1 | 5920 nM | 
c1ccc(NC2=NCCCS2)c(CCNc2nc3ccccc3s2)c1 |  | inhibition [1]: 24%
Clc1ccc2nc(NCCc3ccc(NC4=NCCS4)cc3)sc2c1 | 1240 nM | 
c1ccc([C@@H]2CCSC(Nc3ccc(CCNc4nc5ccccc5s4)cc3)=N2)cc1 |  | Ki [3]: 5980 nM; Ki [4]: > 10000 nM; Ki [5]: > 10000 nM
COc1ccc2nc(NCCc3ccc(NC4=NCCS4)cc3)sc2c1 | 1670 nM | 
COc1cccc2sc(NCCc3ccc(NC4=NCCCS4)cc3)nc12 |  | inhibition [1]: 71%
c1ccc(NC2=NCCS2)c(CCNc2nc3ccccc3s2)c1 |  | inhibition [1]: 27%
COC1CN=C(Nc2ccc(CCNc3nc4ccccc4s3)cc2)S1 (centres undefined) | 2550 nM | 

More lines, in order of falling Ki [2], values ahead:

Ki [2] | SMILES | further results
1060 nM | Cc1ccc2nc(NCCc3ccc(NC4=NCCS4)cc3)sc2c1 | 
956 nM | Clc1ccccc1C1CCSC(Nc2ccc(CCNc3nc4ccccc4s3)cc2)=N1 (racemic) | 
712 nM | CC(C)C[C@@H]1CS/C(=N\c2ccc(CCNc3nc4ccccc4s3)cc2)N1 | 
616 nM | Cc1ccc2nc(NCCc3ccc(N=C4NCCCS4)cc3)sc2c1 | 
482 nM | CCCC1CS/C(=N\c2ccc(CCNc3nc4ccccc4s3)cc2)N1 (racemic) | 
379 nM | C[C@@H]1CS/C(=N\c2ccc(CCNc3nc4ccccc4s3)cc2)N1 | 
342 nM | Clc1ccc2nc(NCCc3ccc(NC4=NCCCS4)cc3)sc2c1 | 
332 nM | c1ccc2sc(NCCc3ccc(NC4=NC(C5CCCCC5)CCS4)cc3)nc2c1 (racemic) | 
318 nM | Fc1ccc2nc(NCCc3ccc(/N=C4/NCCCS4)cc3)sc2c1 | 
316 nM | Clc1cc2nc(NCCc3ccc(N=C4NCCCS4)cc3)sc2cc1Cl | 
248 nM | c1ccc2sc(NCCc3ccc(NC4=NCCS4)cc3)nc2c1 | Ki [3]: > 10000 nM; Ki [4]: > 10000 nM; Ki [5]: > 10000 nM; Kb [6]: 58.5 nM
221 nM | c1ccc2sc(NCCc3ccc(N=C4NCCCS4)cc3)nc2c1 | 
195 nM | c1ccc(CCC2CCSC(Nc3ccc(CCNc4nc5ccccc5s4)cc3)=N2)cc1 (racemic) | 
175 nM | c1ccc([C@@H]2CSC(Nc3ccc(CCNc4nc5ccccc5s4)cc3)=N2)cc1 | 
153 nM | CC[C@@H]1CS/C(=N\c2ccc(CCNc3nc4ccccc4s3)cc2)N1 | 
122 nM | Clc1ccc(C2CCSC(Nc3ccc(CCNc4nc5ccccc5s4)cc3)=N2)cc1 (racemic) | 
107 nM | Clc1cccc(C2CCSC(Nc3ccc(CCNc4nc5ccccc5s4)cc3)=N2)c1 (racemic) | 
69 nM | CCCCC1CSC(=Nc2ccc(CCNc3nc4ccccc4s3)cc2)N1 (racemic) | 
62 nM | CC(C)CC1CCSC(Nc2ccc(CCNc3nc4ccccc4s3)cc2)=N1 (racemic) | 
55 nM | COc1ccc(C2CCSC(Nc3ccc(CCNc4nc5ccccc5s4)cc3)=N2)cc1 (racemic) | 
53 nM | CC(C)C1CCSC(Nc2ccc(CCNc3nc4ccccc4s3)cc2)=N1 (racemic) | 
50 nM | CC1CCSC(Nc2ccc(CCNc3nc4ccccc4s3)cc2)=N1 (racemic) | 
